≈ marks a conversion by molar mass, not a printed value. Calls of active or inactive are those of the source. The rule behind the calls is not given here.
How the values were obtained:
Bacillus subtilis [1] = test: Antibacterial activity against Bacillus subtilis at 100 ug/ml incubated for 24 hrs by agar well diffusion method; format: functional; conditions: read-out: DIZ
Outline: (§1)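 Bacteria grown in nutrient broth at 37 °C for 24 h, then subcultured at room temperature. Compounds dissolved in DMSO at 5 mg mL⁻¹ and 5–20 µL added to 6 mm wells, giving 25, 50, 75, 100 µg per well. Gentamicin was the positive control and DMSO the negative control. Plates held at 37 °C for 24 h, then inhibition zone diameter (mm) measured. Values are means of three determinations.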

Aspergillus niger [2] = test: Antifungal activity against Aspergillus niger at 50 ug/ml incubated for 48 hrs by agar well diffusion method; format: functional; conditions: read-out: DIZ
Outline: (§2)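 Compounds dissolved in DMSO at 5 mg mL⁻¹ and 5–20 µL added to 6 mm wells, giving 25, 50, 75, 100 µg per well. Bavistin was the positive control and DMSO the negative control. Plates incubated at 28 °C for 48 h, then inhibition zone diameter (mm) measured. Values are means of three determinations.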

Bacillus subtilis [3] = test: Antibacterial activity against Bacillus subtilis at 75 ug/ml incubated for 24 hrs by agar well diffusion method; format: functional; conditions: read-out: DIZ; outline: as §1
Escherichia coli [4] = test: Antibacterial activity against Escherichia coli at 50 ug/ml incubated for 24 hrs by agar well diffusion method; format: functional; conditions: read-out: DIZ; outline: as §1
Candida albicans [5] = test: Antifungal activity against Candida albicans at 50 ug/ml incubated for 48 hrs by agar well diffusion method; format: functional; conditions: read-out: DIZ; outline: as §2
Aspergillus niger [6] = test: Antifungal activity against Aspergillus niger at 100 ug/ml incubated for 48 hrs by agar well diffusion method; format: functional; conditions: read-out: DIZ; outline: as §2
Staphylococcus aureus [7] = test: Antibacterial activity against Staphylococcus aureus at 100 ug/ml incubated for 24 hrs by agar well diffusion method; format: functional; conditions: read-out: DIZ; outline: as §1
Klebsiella pneumoniae [8] = test: Antibacterial activity against Klebsiella pneumoniae at 100 ug/ml incubated for 24 hrs by agar well diffusion method; format: functional; conditions: read-out: DIZ; outline: as §1
Bacillus subtilis [9] = test: Antibacterial activity against Bacillus subtilis at 50 ug/ml incubated for 24 hrs by agar well diffusion method; format: functional; conditions: read-out: DIZ; outline: as §1
Fusarium oxysporum [10] = test: Antifungal activity against Fusarium oxysporum at 25 ug/ml incubated for 48 hrs by agar well diffusion method; format: functional; conditions: for zone of inhibition at 25 µg/mL: read-out: DIZ; outline: as §2
Bacillus subtilis [11] = test: Antibacterial activity against Bacillus subtilis at 25 ug/ml incubated for 24 hrs by agar well diffusion method; format: functional; conditions: read-out: DIZ; outline: as §1
Escherichia coli [12] = test: Antibacterial activity against Escherichia coli at 100 ug/ml incubated for 24 hrs by agar well diffusion method; format: functional; conditions: read-out: DIZ; outline: as §1
Candida albicans [13] = test: Antifungal activity against Candida albicans at 25 ug/ml incubated for 48 hrs by agar well diffusion method; format: functional; conditions: read-out: DIZ; outline: as §2
Candida albicans [14] = test: Antifungal activity against Candida albicans at 100 ug/ml incubated for 48 hrs by agar well diffusion method; format: functional; conditions: read-out: DIZ; outline: as §2
Aspergillus niger [15] = test: Antifungal activity against Aspergillus niger at 75 ug/ml incubated for 48 hrs by agar well diffusion method; format: functional; conditions: read-out: DIZ; outline: as §2
Staphylococcus aureus [16] = test: Antibacterial activity against Staphylococcus aureus at 75 ug/ml incubated for 24 hrs by agar well diffusion method; format: functional; conditions: read-out: DIZ; outline: as §1
Klebsiella pneumoniae [17] = test: Antibacterial activity against Klebsiella pneumoniae at 50 ug/ml incubated for 24 hrs by agar well diffusion method; format: functional; conditions: read-out: DIZ; outline: as §1
Escherichia coli [18] = test: Antibacterial activity against Escherichia coli at 75 ug/ml incubated for 24 hrs by agar well diffusion method; format: functional; conditions: read-out: DIZ; outline: as §1
Staphylococcus aureus [19] = test: Antibacterial activity against Staphylococcus aureus at 50 ug/ml incubated for 24 hrs by agar well diffusion method; format: functional; conditions: read-out: DIZ; outline: as §1
Erythrocyte = test: Anti-inflammatory activity in human RBC assessed as inhibition of hypotonic solution-induced hemolysis after 10 mins by spectrophotometric method; format: functional, cell-based
Outline: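 Human blood (heparinized) washed with 0.9% saline, packed cells made into a 40% v/v stock in isotonic phosphate buffer (154 mM NaCl, 10 mM sodium phosphate, pH 7.4). Stock RBC mixed with hypotonic buffer (50 mM NaCl, 10 mM phosphate, pH 7.4) plus sample at 20–100 µg mL⁻¹.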

Candida albicans [20] = test: Antifungal activity against Candida albicans at 75 ug/ml incubated for 48 hrs by agar well diffusion method; format: functional; conditions: read-out: DIZ; outline: as §2
Klebsiella pneumoniae [21] = test: Antibacterial activity against Klebsiella pneumoniae at 75 ug/ml incubated for 24 hrs by agar well diffusion method; format: functional; conditions: read-out: DIZ; outline: as §1
Staphylococcus aureus [22] = test: Antibacterial activity against Staphylococcus aureus at 25 ug/ml incubated for 24 hrs by agar well diffusion method; format: functional; conditions: read-out: DIZ; outline: as §1
Aspergillus niger [23] = test: Antifungal activity against Aspergillus niger at 25 ug/ml incubated for 48 hrs by agar well diffusion method; format: functional; conditions: read-out: DIZ; outline: as §2
Fusarium oxysporum [24] = test: Antifungal activity against Fusarium oxysporum at 75 ug/ml incubated for 48 hrs by agar well diffusion method; format: functional; conditions: for zone of inhibition at 75 µg/mL: read-out: DIZ; outline: as §2
Fusarium oxysporum [25] = test: Antifungal activity against Fusarium oxysporum at 50 ug/ml incubated for 48 hrs by agar well diffusion method; format: functional; conditions: for zone of inhibition at 50 µg/mL: read-out: DIZ; outline: as §2
Klebsiella pneumoniae [26] = test: Antibacterial activity against Klebsiella pneumoniae at 25 ug/ml incubated for 24 hrs by agar well diffusion method; format: functional; conditions: read-out: DIZ; outline: as §1
Escherichia coli [27] = test: Antibacterial activity against Escherichia coli at 25 ug/ml incubated for 24 hrs by agar well diffusion method; format: functional; conditions: read-out: DIZ; outline: as §1
Fusarium oxysporum [28] = test: Antifungal activity against Fusarium oxysporum at 100 ug/ml incubated for 48 hrs by agar well diffusion method; format: functional; conditions: for zone of inhibition at 100 µg/mL: read-out: DIZ; outline: as §2

| SMILES | zone of inhibition at 100 µg/mL (Bacillus subtilis [1]) | zone of inhibition at 50 µg/mL (Aspergillus niger [2]) | zone of inhibition at 75 µg/mL (Bacillus subtilis [3]) | zone of inhibition at 50 µg/mL (Escherichia coli [4]) | zone of inhibition at 50 µg/mL (Candida albicans [5]) | zone of inhibition at 100 µg/mL (Aspergillus niger [6]) | zone of inhibition at 100 µg/mL (Staphylococcus aureus [7]) | zone of inhibition at 100 µg/mL (Klebsiella pneumoniae [8]) | zone of inhibition at 50 µg/mL (Bacillus subtilis [9]) | zone of inhibition at 25 µg/mL (Bacillus subtilis [11]) | zone of inhibition at 100 µg/mL (Escherichia coli [12]) | zone of inhibition at 25 µg/mL (Candida albicans [13]) | zone of inhibition at 100 µg/mL (Candida albicans [14]) | zone of inhibition at 75 µg/mL (Aspergillus niger [15]) | zone of inhibition at 75 µg/mL (Staphylococcus aureus [16]) | zone of inhibition at 50 µg/mL (Klebsiella pneumoniae [17]) | zone of inhibition at 75 µg/mL (Escherichia coli [18]) | zone of inhibition at 50 µg/mL (Staphylococcus aureus [19]) | IC50 (Erythrocyte) | zone of inhibition at 75 µg/mL (Candida albicans [20]) | other results |
| --- | --- | --- | --- | --- | --- | --- | --- | --- | --- | --- | --- | --- | --- | --- | --- | --- | --- | --- | --- | --- | --- |
| CC[C@H](C)[C@H](N)C(=O)Oc1ccc2c(=O)c3ccccc3oc2c1.Cl | 24 mm | 15 mm | 20 mm | 13 mm | 14 mm | 23 mm | 23 mm | 24 mm | 17 mm | 11 mm | 22 mm | 10 mm | 20 mm | 18 mm | 19 mm | 13 mm | 18 mm | 12 mm | 68 µg/mL | 16 mm | zone of inhibition at 25 µg/mL (Fusarium oxysporum [10]): 11 mm; zone of inhibition at 75 µg/mL (Klebsiella pneumoniae [21]): 18 mm; zone of inhibition at 25 µg/mL (Staphylococcus aureus [22]): 7 mm; zone of inhibition at 25 µg/mL (Aspergillus niger [23]): 10 mm; zone of inhibition at 75 µg/mL (Fusarium oxysporum [24]): 19 mm; zone of inhibition at 50 µg/mL (Fusarium oxysporum [25]): 15 mm; zone of inhibition at 25 µg/mL (Klebsiella pneumoniae [26]): 8 mm; zone of inhibition at 25 µg/mL (Escherichia coli [27]): 10 mm; zone of inhibition at 100 µg/mL (Fusarium oxysporum [28]): 21 mm |
| Cl.N[C@@H](CS)C(=O)Oc1ccc2c(=O)c3ccccc3oc2c1 | 34 mm | 27 mm | 31 mm | 28 mm | 26 mm | 37 mm | 39 mm | 37 mm | 26 mm | 19 mm | 39 mm | 17 mm | 40 mm | 32 mm | 35 mm | 23 mm | 34 mm | 29 mm | 30 µg/mL | 35 mm | zone of inhibition at 25 µg/mL (Fusarium oxysporum [10]): 20 mm; zone of inhibition at 75 µg/mL (Klebsiella pneumoniae [21]): 30 mm; zone of inhibition at 25 µg/mL (Staphylococcus aureus [22]): 20 mm; zone of inhibition at 25 µg/mL (Aspergillus niger [23]): 19 mm; zone of inhibition at 75 µg/mL (Fusarium oxysporum [24]): 33 mm; zone of inhibition at 50 µg/mL (Fusarium oxysporum [25]): 28 mm; zone of inhibition at 25 µg/mL (Klebsiella pneumoniae [26]): 15 mm; zone of inhibition at 25 µg/mL (Escherichia coli [27]): 19 mm; zone of inhibition at 100 µg/mL (Fusarium oxysporum [28]): 39 mm |
| CC[C@H](C)[C@H](NC(=O)OC(C)(C)C)C(=O)Oc1ccc2c(=O)c3ccccc3oc2c1 | 19 mm | 12 mm | 14 mm | 12 mm | 13 mm | 20 mm | 19 mm | 25 mm | 11 mm | 7 mm | 22 mm | 9 mm | 22 mm | 16 mm | 15 mm | 14 mm | 19 mm | 10 mm | 60 µg/mL (≈ 141 µM) | 17 mm | diameter of the inhibition zone (DIZ) (Fusarium oxysporum [10]): inactive; zone of inhibition at 75 µg/mL (Klebsiella pneumoniae [21]): 20 mm; zone of inhibition at 25 µg/mL (Staphylococcus aureus [22]): 4 mm; zone of inhibition at 25 µg/mL (Aspergillus niger [23]): 8 mm; diameter of the inhibition zone (DIZ) (Fusarium oxysporum [24]): inactive; diameter of the inhibition zone (DIZ) (Fusarium oxysporum [25]): inactive; zone of inhibition at 25 µg/mL (Klebsiella pneumoniae [26]): 7 mm; zone of inhibition at 25 µg/mL (Escherichia coli [27]): 8 mm; diameter of the inhibition zone (DIZ) (Fusarium oxysporum [28]): inactive |
| CC(C)(C)OC(=O)N[C@@H](CS)C(=O)Oc1ccc2c(=O)c3ccccc3oc2c1 | 34 mm | 26 mm | 29 mm | 26 mm | 22 mm | 34 mm | 34 mm | 34 mm | 26 mm | 20 mm | 34 mm | 17 mm | 34 mm | 31 mm | 32 mm | 24 mm | 30 mm | 28 mm | 32 µg/mL (≈ 77 µM) | 28 mm | zone of inhibition at 25 µg/mL (Fusarium oxysporum [10]): 18 mm; zone of inhibition at 75 µg/mL (Klebsiella pneumoniae [21]): 30 mm; zone of inhibition at 25 µg/mL (Staphylococcus aureus [22]): 20 mm; zone of inhibition at 25 µg/mL (Aspergillus niger [23]): 18 mm; zone of inhibition at 75 µg/mL (Fusarium oxysporum [24]): 30 mm; zone of inhibition at 50 µg/mL (Fusarium oxysporum [25]): 24 mm; zone of inhibition at 25 µg/mL (Klebsiella pneumoniae [26]): 18 mm; zone of inhibition at 25 µg/mL (Escherichia coli [27]): 18 mm; zone of inhibition at 100 µg/mL (Fusarium oxysporum [28]): 35 mm |
| CSCC[C@H](N)C(=O)Oc1ccc2c(=O)c3ccccc3oc2c1.Cl | 31 mm | 18 mm | 25 mm | 21 mm | 17 mm | 24 mm | 28 mm | 33 mm | 20 mm | 15 mm | 29 mm | 12 mm | 23 mm | 21 mm | 22 mm | 24 mm | 25 mm | 19 mm | 34 µg/mL | 21 mm | zone of inhibition at 25 µg/mL (Fusarium oxysporum [10]): 13 mm; zone of inhibition at 75 µg/mL (Klebsiella pneumoniae [21]): 29 mm; zone of inhibition at 25 µg/mL (Staphylococcus aureus [22]): 17 mm; zone of inhibition at 25 µg/mL (Aspergillus niger [23]): 11 mm; zone of inhibition at 75 µg/mL (Fusarium oxysporum [24]): 19 mm; zone of inhibition at 50 µg/mL (Fusarium oxysporum [25]): 17 mm; zone of inhibition at 25 µg/mL (Klebsiella pneumoniae [26]): 17 mm; zone of inhibition at 25 µg/mL (Escherichia coli [27]): 17 mm; zone of inhibition at 100 µg/mL (Fusarium oxysporum [28]): 22 mm |

From ChEMBL document CHEMBL4261538, “Synthesis and molecular docking studies of xanthone attached amino acids as potential antimicrobial and anti-inflammatory agents” (Medchemcomm, 2017)
